ChEMBL document CHEMBL4052637, “Discovery and Characterization of R/S-N-3-Cyanophenyl-N'-(6-tert-butoxycarbonylamino-3,4-dihydro-2,2-dimethyl-2H-1-benzopyran-4-yl)urea, a New Histone Deacetylase Class III Inhibitor Exerting Antiproliferative Activity against Cancer Cell Lines” (J Med Chem, 2017)
Active and inactive are the calls of the source. No cut-off for these calls is given here.

What was measured:
BT-549 = test: Growth inhibition of human BT549 cells after 48 hrs by SRB assay; format: functional; settings: BT-549, 48 h
[1] = Selectivity index, ratio of IC50 for mouse astrocytes to IC50 for human Hs683 cells
HCC 2998 = test: Growth inhibition of human HCC2998 cells after 48 hrs by SRB assay; format: functional; settings: HCC 2998, 48 h
Homo sapiens = species: Homo sapiens; test: Inhibition of HDAC isolated from human K562 cells at 0.1 to 100 uM using Fluor-de-Lys as substrate after 15 mins by fluorescence assay
[2] = Potency index, ratio of EX-527 IC50 to test compound IC50 for human U373 cells; format: functional, U-373MG ATCC
[3] = Selectivity index, ratio of IC50 for mouse astrocytes to IC50 for human T98G cells
[4] = target: T1, NAD-dependent protein deacetylase sirtuin-2 (Homo sapiens) (UniProt Q8IXJ6); test: Inhibition of SIRT2 in human U373 cells assessed as increase of alpha-tubulin acetylation at 1 uM after 8 hrs by Western blotting method relative to control; format: cell-based
T1 sequence (whole entry): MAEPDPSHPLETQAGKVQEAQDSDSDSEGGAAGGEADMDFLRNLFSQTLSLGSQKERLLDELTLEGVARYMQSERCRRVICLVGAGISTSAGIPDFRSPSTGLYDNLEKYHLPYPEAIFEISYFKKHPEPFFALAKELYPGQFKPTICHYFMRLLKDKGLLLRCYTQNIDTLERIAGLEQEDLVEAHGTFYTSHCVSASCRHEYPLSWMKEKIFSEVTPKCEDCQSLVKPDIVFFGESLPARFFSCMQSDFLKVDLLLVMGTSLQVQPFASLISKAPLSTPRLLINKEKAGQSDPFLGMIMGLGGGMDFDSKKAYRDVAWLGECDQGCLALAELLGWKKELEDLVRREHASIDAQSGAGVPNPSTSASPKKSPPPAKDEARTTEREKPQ

[5] = target: T2, NAD-dependent protein deacetylase sirtuin-1 (Homo sapiens) (UniProt Q96EB6); test: Inhibition of SIRT1 in human Hs683 cells assessed as increase of histone H4 acetylation at 10 uM after 8 hrs by Western blotting method relative to control; format: cell-based
T2 sequence (whole entry): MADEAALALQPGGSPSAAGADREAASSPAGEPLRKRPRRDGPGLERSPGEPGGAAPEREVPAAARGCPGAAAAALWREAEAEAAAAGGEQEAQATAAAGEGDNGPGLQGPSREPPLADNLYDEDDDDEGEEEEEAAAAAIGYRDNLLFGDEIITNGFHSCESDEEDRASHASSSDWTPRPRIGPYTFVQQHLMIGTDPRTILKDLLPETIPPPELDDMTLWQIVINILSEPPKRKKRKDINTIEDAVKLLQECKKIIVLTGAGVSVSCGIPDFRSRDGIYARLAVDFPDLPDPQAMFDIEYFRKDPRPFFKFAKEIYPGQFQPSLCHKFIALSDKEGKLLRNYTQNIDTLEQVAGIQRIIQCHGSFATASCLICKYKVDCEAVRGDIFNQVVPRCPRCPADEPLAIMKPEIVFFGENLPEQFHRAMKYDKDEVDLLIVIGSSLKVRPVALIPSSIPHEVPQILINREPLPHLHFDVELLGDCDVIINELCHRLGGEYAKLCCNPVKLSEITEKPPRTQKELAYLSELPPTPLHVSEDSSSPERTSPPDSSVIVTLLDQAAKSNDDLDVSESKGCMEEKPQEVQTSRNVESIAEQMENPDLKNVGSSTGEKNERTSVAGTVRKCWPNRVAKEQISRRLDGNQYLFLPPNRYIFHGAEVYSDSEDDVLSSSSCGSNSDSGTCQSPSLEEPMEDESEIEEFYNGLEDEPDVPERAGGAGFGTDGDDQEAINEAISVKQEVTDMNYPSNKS

OVCAR-4 = test: Growth inhibition of human OVCAR4 cells after 48 hrs by SRB assay; format: functional; settings: OVCAR-4, 48 h
[6] = target: T2, NAD-dependent protein deacetylase sirtuin-1 (Homo sapiens); test: Inhibition of SIRT1 in human U373 cells assessed as increase of histone H4 acetylation at 2.5 uM after 8 hrs by Western blotting method relative to control; format: cell-based
[7] = target: T2, NAD-dependent protein deacetylase sirtuin-1 (Homo sapiens); test: Inhibition of SIRT1 in human Hs683 cells assessed as increase of histone H4 acetylation after 8 hrs by Western blotting method; format: cell-based
NCI-H226 = test: Growth inhibition of human NCI-H226 cells after 48 hrs by SRB assay; format: functional; settings: NCI-H226, 48 h
RPMI-8226 = test: Growth inhibition of human RPMI8226 cells after 48 hrs by SRB assay; format: functional; settings: RPMI-8226, 48 h
NCI-H322M = test: Growth inhibition of human NCI-H322M cells after 48 hrs by SRB assay; format: functional
CCRF-CEM = test: Growth inhibition of human CCRF-CEM cells after 48 hrs by SRB assay; format: functional
[8] = target: T1, NAD-dependent protein deacetylase sirtuin-2 (Homo sapiens); test: Inhibition of SIRT2 in human Hs683 cells assessed as increase of alpha-tubulin acetylation at 5 uM after 8 hrs by Western blotting method relative to control; format: cell-based
NCI/ADR-RES = test: Growth inhibition of human NCI-ADR-RES cells after 48 hrs by SRB assay; format: functional
UACC-257 = test: Growth inhibition of human UACC257 cells after 48 hrs by SRB assay; format: functional; settings: UACC-257, 48 h
HOP-62 = test: Growth inhibition of human HOP62 cells after 48 hrs by SRB assay; format: functional; settings: HOP-62, 48 h
SK-MEL-28 = test: Growth inhibition of human SK-MEL-28 cells after 48 hrs by SRB assay; format: functional; settings: SK-MEL-28, 48 h
HT-29 = test: Growth inhibition of human HT-29 cells after 48 hrs by SRB assay; format: functional; settings: HT-29, 48 h
MOLT-4 = test: Growth inhibition of human MOLT4 cells after 48 hrs by SRB assay; format: functional; settings: MOLT-4, 48 h
OVCAR-8 = test: Growth inhibition of human OVCAR8 cells after 48 hrs by SRB assay; format: functional; settings: OVCAR-8, 48 h
Hs 683 = test: Antitumor activity against CM-Dil fluorescent dye labeled human Hs683 cells xenografted in zebrafish embryo at 5 to 10 uM preincubated with tumor for 30 hrs followed by tumor implantation in zebra fish yolk sac measured after 72 hrs by fluorescence microscopy; format: functional, cell-based
Summary of the method: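 Cells were pretreated in vitro at 5 or 10 μM for 30 or 36 h and labeled with CM-DiI 2 h before injection. Then 100–200 cells were injected into the yolk sac of wild-type zebrafish 48 h post-fertilization, anesthetized in 0.02% tricaine. Embryos were kept 72 h at 28.5 °C in Danieau solution with 0.003% phenylthiourea, and fluorescence was quantified in eight fish per condition.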

[9] = target: T1, NAD-dependent protein deacetylase sirtuin-2 (Homo sapiens); test: Inhibition of SIRT2 in human Hs683 cells assessed as increase of alpha-tubulin acetylation at 10 uM after 8 hrs by Western blotting method relative to control; format: cell-based
SK-MEL-5 = test: Growth inhibition of human SK-MEL-5 cells after 48 hrs by SRB assay; format: functional; settings: SK-MEL-5, 48 h

CC(C)(C)OC(=O)Nc1ccc2c(c1)C(NC(=O)Nc1cccc(C#N)c1)CC(C)(C)O2 (stereo unspecified)
GI50 (BT-549): 3.8 µM | Ratio IC50 [1]: >10 | GI50 (HCC 2998): 5.13 µM | inhibition (Homo sapiens): inactive | Ratio IC50 [2]: 20 | Ratio IC50 [3]: >10 | fold change (FC) [4]: 0.9 | fold change (FC) [5]: 12 | GI50 (OVCAR-4): 1780 nM | fold change (FC) [6]: 1 | inhibition [7]: Dose-dependent effect | GI50 (NCI-H226): 2000 nM | GI50 (RPMI-8226): 1620 nM | GI50 (NCI-H322M): 21.9 µM | GI50 (CCRF-CEM): 3.31 µM | fold change (FC) [8]: 1.5 | GI50 (NCI/ADR-RES): 3.09 µM | GI50 (UACC-257): 871 nM | GI50 (HOP-62): 5.01 µM | GI50 (SK-MEL-28): 6.46 µM | GI50 (HT-29): 6.92 µM | GI50 (MOLT-4): 2090 nM | GI50 (OVCAR-8): 3.16 µM | Activity (Hs 683): Active | fold change (FC) [9]: 1.6 | GI50 (SK-MEL-5): 427 nM
